Measured values from article PMC9292600 (Clinical Pharmacology in Drug Development, 2021).
Like-named read-outs stand apart in the source and are kept apart here.

Key:
[1] = both acetate and freebase forms, cited from earlier work
[2] = cited from earlier work
[3] = format: in vivo, human (healthy adult participants); settings: for AUC(0-inf) / AUC(0-t) / Cmax / half-life / Tmax: human, plasma, po; for Tmax: median (range)
Safety and tolerability = format: in vivo, human (healthy adult participants)
Procedure, shortened: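 Healthy adults received single 100-mg oral doses of 4×25-mg tablets, either fasted, after a high-fat meal, or after five evening doses of rabeprazole 20 mg. Safety was monitored by physical examination, laboratory tests, ECG, concomitant medication review, and AE frequency and severity. The safety population comprised all participants receiving ≥1 dose of study medication.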

[4] = 100-mg oral solution (test) versus 100-mg tablets (reference)
[5] = 100-mg tablets + high-fat meal (test) versus 100-mg tablets (reference)
[6] = 100-mg tablets + rabeprazole 20-mg (test) versus 100-mg tablets (reference)
[7] = Treatment A: 100-mg tablets, fasted, n = 24
[8] = Treatment B: 100-mg tablets + high-fat meal, n = 23
[9] = Treatment C: 100-mg tablets + rabeprazole 20 mg, n = 23
[10] = Treatment D: 100-mg oral solution, n = 24

In the case of C[C@H]1Oc2cc(cnc2N)-c2c(nn(C)c2C#N)CN(C)C(=O)c2ccc(F)cc21 [Lorlatinib, (10R)‐7‐amino‐12‐fluoro‐2,10,16‐trimethyl‐15‐oxo‐10,15,16,17‐tetrahydro‐2H‐8,4‐(metheno)pyrazolo[4,3‐h][2,5,11]‐benzoxadiazacyclotetradecine‐3‐carbonitrile], the Aqueous solubility ([1]; pH 7.7) is listed as 100 µg/mL, the Aqueous solubility ([1]; pH <2) is listed as over 10000 µg/mL and the “Geometric mean maximum plasma concentration (Cmax)” value ([2]; 100 mg/100 μCi [14C]lorlatinib) is listed as “about 600 ng/mL”. For the same compound, the Renal clearance ([2]; 100 mg/100 μCi [14C]lorlatinib) was 1.6 mL/min, the “Urinary excretion of unchanged lorlatinib” value ([2]; 100 mg/100 μCi [14C]lorlatinib) was about 0.7% and the “Mean terminal plasma elimination half-life (t1/2)” value ([2]; human ADME studies) was “about 20 hours”. For the same compound, the “Ratio (Test/Reference) of Adjusted Means, AUCinf” value (“Ratio (Test/Reference) … AUCinf” below) [3, 4] was 107.9%, the “Ratio (Test/Reference) of Adjusted Means, AUClast” value (“Ratio (Test/Reference) … AUClast” for short) [3, 4] was 107.8% and the “Ratio (Test/Reference) of Adjusted Means, Cmax” value (shortened to “Ratio (Test/Reference) … Cmax”) [3, 4] was 129.7%. The “Ratio (Test/Reference) … AUCinf” value [3, 5] was 104.7%, the “Ratio (Test/Reference) … AUClast” value [3, 5] was 104.6% and the “Ratio (Test/Reference) … Cmax” value [3, 5] was 90.9%. For the same compound, the “Ratio (Test/Reference) … AUCinf” value [3, 6] was 100.9%, the “Ratio (Test/Reference) … AUClast” value [3, 6] was 99.7% and the “Ratio (Test/Reference) … Cmax” value [3, 6] was 70.7%. For the same compound, the “Adjusted geometric mean Cmax” value ([3]; 100-mg tablets, fasted (reference), mixed-effects model) was 533.1 ng/mL, the “Arithmetic mean CL/F” value ([3]; Treatment A: single oral 100-mg dose, tablets, fasted, n = 24, mean ± SD) was 11.8 ± 2.5 L/h and the “Geometric mean CL/F” value ([3]; Treatment A: single oral 100-mg dose, tablets, fasted, n = 24, value (geometric %CV)) was 11.5 (24) L/h. For the same compound, the “Arithmetic mean CL/F” value ([3]; Treatment B: single oral 100-mg dose, tablets + high-fat meal, n = 23, mean ± SD) was 11.7 ± 2.8 L/h, the “Geometric mean CL/F” value ([3]; Treatment B: single oral 100-mg dose, tablets + high-fat meal, n = 23, value (geometric %CV)) was 11.4 (24) L/h and the “Arithmetic mean CL/F” value ([3]; Treatment C: single oral 100-mg dose, tablets + rabeprazole 20 mg, fasted, n = 23, mean ± SD) was 11.9 ± 2.5 L/h. The “Geometric mean CL/F” value ([3]; Treatment C: single oral 100-mg dose, tablets + rabeprazole 20 mg, fasted, n = 23, value (geometric %CV)) was 11.6 (24) L/h, the “Arithmetic mean CL/F” value ([3]; Treatment D: single oral 100-mg dose, oral solution, fasted, n = 24, mean ± SD) was 11.0 ± 2.4 L/h and the “Geometric mean CL/F” value ([3]; Treatment D: single oral 100-mg dose, oral solution, fasted, n = 24, value (geometric %CV)) was 10.7 (24) L/h. The AUC(0-inf) ([3]; 100 mg, Arithmetic mean AUCinf, Treatment A: single oral 100-mg dose, tablets, fasted, n = 24, mean ± SD) was 8960 ± 2380 ng·h/mL, the AUC(0-inf) ([3]; 100 mg, Arithmetic mean AUCinf, Treatment B: single oral 100-mg dose, tablets + high-fat meal, n = 23, mean ± SD) was 9030 ± 2280 ng·h/mL and the AUC(0-inf) ([3]; 100 mg, Arithmetic mean AUCinf, Treatment D: single oral 100-mg dose, oral solution, fasted, n = 24, mean ± SD) was 9620 ± 2440 ng·h/mL. The AUC(0-t) ([3]; 100 mg, Arithmetic mean AUClast, Treatment A: single oral 100-mg dose, tablets, fasted, n = 24, mean ± SD) was 8380 ± 1990 ng·h/mL, the AUC(0-t) ([3]; 100 mg, Arithmetic mean AUClast, Treatment B: single oral 100-mg dose, tablets + high-fat meal, n = 23, mean ± SD) was 8460 ± 1940 ng·h/mL and the AUC(0-t) ([3]; 100 mg, Arithmetic mean AUClast, Treatment D: single oral 100-mg dose, oral solution, fasted, n = 24, mean ± SD) was 8990 ± 2040 ng·h/mL. It also gave a Cmax ([3]; 100 mg, Arithmetic mean Cmax, Treatment A: single oral 100-mg dose, tablets, fasted, n = 24, mean ± SD) of 559 ± 115 ng/mL, a Cmax ([3]; 100 mg, Arithmetic mean Cmax, Treatment D: single oral 100-mg dose, oral solution, fasted, n = 24, mean ± SD) of 722 ± 185 ng/mL and a half-life ([3]; 100 mg, Arithmetic mean t1/2, Treatment A: single oral 100-mg dose, tablets, fasted, n = 24, mean ± SD) of 24.2 ± 5.2 h. For the same compound, the half-life ([3]; 100 mg, Arithmetic mean t1/2, Treatment B: single oral 100-mg dose, tablets + high-fat meal, n = 23, mean ± SD) was 23.7 ± 6 h, the half-life ([3]; 100 mg, Arithmetic mean t1/2, Treatment D: single oral 100-mg dose, oral solution, fasted, n = 24, mean ± SD) was 24.1 ± 5.4 h and the AUC(0-inf) ([3]; 100 mg, Geometric mean AUCinf, Treatment A: single oral 100-mg dose, tablets, fasted, n = 24, value (geometric %CV)) was 8710 ng·h/mL. For the same compound, the AUC(0-inf) ([3]; 100 mg, Geometric mean AUCinf, Treatment B: single oral 100-mg dose, tablets + high-fat meal, n = 23, value (geometric %CV)) was 8780 ng·h/mL, the AUC(0-inf) ([3]; 100 mg, Geometric mean AUCinf, Treatment D: single oral 100-mg dose, oral solution, fasted, n = 24, value (geometric %CV)) was 9360 ng·h/mL and the AUC(0-t) ([3]; 100 mg, Geometric mean AUClast, Treatment B: single oral 100-mg dose, tablets + high-fat meal, n = 23, value (geometric %CV)) was 8260 ng·h/mL. The AUC(0-t) ([3]; 100 mg, Geometric mean AUClast, Treatment D: single oral 100-mg dose, oral solution, fasted, n = 24, value (geometric %CV)) was 8790 ng·h/mL, the Cmax ([3]; 100 mg, Geometric mean Cmax, Treatment A: single oral 100-mg dose, tablets, fasted, n = 24, value (geometric %CV)) was 548 ng/mL and the Cmax ([3]; 100 mg, Geometric mean Cmax, Treatment B: single oral 100-mg dose, tablets + high-fat meal, n = 23, value (geometric %CV)) was 489 ng/mL. The Cmax ([3]; 100 mg, Geometric mean Cmax, Treatment D: single oral 100-mg dose, oral solution, fasted, n = 24, value (geometric %CV)) was 705 ng/mL, the Tmax ([3]; 100 mg, Treatment B: single oral 100-mg dose, tablets + high-fat meal, n = 23) was 2 h and the Tmax ([3]; 100 mg, Treatment D: single oral 100-mg dose, oral solution, fasted, n = 24) was 1 h. It also gave an AUC(0-inf) ([3]; Arithmetic mean AUCinf, Treatment C: single oral 100-mg dose, tablets + rabeprazole 20 mg, fasted, n = 23, mean ± SD) of 8880 ± 2430 ng·h/mL, an AUC(0-t) ([3]; Arithmetic mean AUClast, Treatment C: single oral 100-mg dose, tablets + rabeprazole 20 mg, fasted, n = 23, mean ± SD) of 8190 ± 1930 ng·h/mL and a Cmax ([3]; Arithmetic mean Cmax, Treatment C: single oral 100-mg dose, tablets + rabeprazole 20 mg, fasted, n = 23, mean ± SD) of 398 ± 114 ng/mL. It also gave an AUC(0-inf) ([3]; Geometric mean AUCinf, Treatment C: single oral 100-mg dose, tablets + rabeprazole 20 mg, fasted, n = 23, value (geometric %CV)) of 8630 ng·h/mL, an AUC(0-t) ([3]; Geometric mean AUClast, Treatment C: single oral 100-mg dose, tablets + rabeprazole 20 mg, fasted, n = 23, value (geometric %CV)) of 8010 ng·h/mL and a Cmax ([3]; Geometric mean Cmax, Treatment C: single oral 100-mg dose, tablets + rabeprazole 20 mg, fasted, n = 23, value (geometric %CV)) of 383 ng/mL. For the same compound, the Tmax ([3]; Treatment C: single oral 100-mg dose, tablets + rabeprazole 20 mg, fasted, n = 23) was 2 h, the “Higher Cmax with the oral solution than with the tablet formulation” value ([3]; single 100-mg oral dose, fasted) was about 30% and the “Participants with any serious treatment-related AE” value (Safety and tolerability; [7]) was 0 n (%). The “Participants with any treatment-emergent AE” value (Safety and tolerability; [7]) was 19 (79) n (%), the “Participants with any treatment-related AE” value (Safety and tolerability; [7]) was 19 (79) n (%) and the “Treatment-related AE: Acne” value (Safety and tolerability; [7]) was 4 (17) n (%). The “Treatment-related AE: Diarrhea” value (Safety and tolerability; [7]) was 3 (13) n (%), the “Treatment-related AE: First-degree AV block” value (Safety and tolerability; [7]) was 5 (21) n (%) and the “Treatment-related AE: Headache” value (Safety and tolerability; [7]) was 7 (29) n (%). The “Participants with any serious treatment-related AE” value (Safety and tolerability; [8]) was 0 n (%), the “Participants with any treatment-emergent AE” value (Safety and tolerability; [8]) was 15 (65) n (%) and the “Participants with any treatment-related AE” value (Safety and tolerability; [8]) was 15 (65) n (%). The “Treatment-related AE: Acne” value (Safety and tolerability; [8]) was 2 (9) n (%), the “Treatment-related AE: Diarrhea” value (Safety and tolerability; [8]) was 1 (4) n (%) and the “Treatment-related AE: First-degree AV block” value (Safety and tolerability; [8]) was 2 (9) n (%). The “Treatment-related AE: Headache” value (Safety and tolerability; [8]) was 4 (17) n (%), the “Participants with any serious treatment-related AE” value (Safety and tolerability; [9]) was 0 n (%) and the “Participants with any treatment-emergent AE” value (Safety and tolerability; [9]) was 19 (83) n (%). The “Participants with any treatment-related AE” value (Safety and tolerability; [9]) was 19 (83) n (%), the “Treatment-related AE: Acne” value (Safety and tolerability; [9]) was 2 (9) n (%) and the “Treatment-related AE: Diarrhea” value (Safety and tolerability; [9]) was 2 (9) n (%). For the same compound, the “Treatment-related AE: First-degree AV block” value (Safety and tolerability; [9]) was 4 (17) n (%), the “Treatment-related AE: Headache” value (Safety and tolerability; [9]) was 7 (30) n (%) and the “Participants with any serious treatment-related AE” value (Safety and tolerability; [10]) was 0 n (%). For the same compound, the “Participants with any treatment-emergent AE” value (Safety and tolerability; [10]) was 16 (67) n (%), the “Participants with any treatment-related AE” value (Safety and tolerability; [10]) was 16 (67) n (%) and the “Treatment-related AE: Acne” value (Safety and tolerability; [10]) was 4 (17) n (%). The “Treatment-related AE: Diarrhea” value (Safety and tolerability; [10]) was 2 (8) n (%), the “Treatment-related AE: First-degree AV block” value (Safety and tolerability; [10]) was 3 (13) n (%) and the “Treatment-related AE: Headache” value (Safety and tolerability; [10]) was 6 (25) n (%). The “Deaths during the study” value (Safety and tolerability; all treatment periods) was “no deaths”, the “Participants with serious or severe treatment-related AEs” value (Safety and tolerability; all treatment periods) was “No participants” and the “AEs mild in severity (of all AEs)” value (Safety and tolerability; all treatment periods, remainder moderate) was 119 of 135.
